In brackets after ≈: the same amount, converted by molar mass.
Assays:
[1] = target: T1, Calcitonin gene-related peptide type 1 receptor (Homo sapiens, UniProt O60894+Q16602); assay: Antagonist activity at human recombinant CGRP receptor expressed in HEK293 cells assessed as inhibition of CGRP-stimulated increase of intracellular cAMP level in absence of human serum albumin; assay type: functional, cell-based
Outline: (§1)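 HEK 293 cells expressing human recombinant CGRP receptor; antagonism of CGRP-stimulated rise in intracellular cAMP measured, run with or without HSA; functional pKi (fpKi) derived. Values are means of two experiments unless otherwise footnoted.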

[2] = target: T1, Calcitonin gene-related peptide type 1 receptor; assay: Antagonist activity at human recombinant CGRP receptor expressed in HEK293 cells assessed as inhibition of CGRP-stimulated increase of intracellular cAMP level in presence of human serum albumin; assay type: functional, cell-based; outline: as §1
[3] = Aqueous solubility in fasted-state simulated intestinal fluid after 1 hr; assay type: physicochemical
Outline: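 Compound amount dissolved in fasted-state simulated intestinal fluid, read at the 1 h time point.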

[4] = Permeability across artificial membrane; assay type: ADME; conditions: PAMPA; read-out: permeability
Outline: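 In vitro artificial membrane permeability assay (PAMPA).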

[5] = Blood clearance in rat; assay type: ADME, organism-based
Rattus norvegicus [6] = assay: Liver blood flow in rat at 1 mg/kg, iv; assay type: ADME, organism-based; parameters: dose 1 mg/kg, route intravenous; conditions: in vivo
[7] = Clearance in rat at 1 mg/kg, iv; assay type: ADME, organism-based; parameters: dose 1 mg/kg, route intravenous; conditions: in vivo
Outline: (§2)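 Intravenous dose of 1 mg/kg in rat; clearance and half-life derived from the blood profile.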

[8] = Half life in rat at 1 mg/kg, iv; assay type: ADME, organism-based; parameters: dose 1 mg/kg, route intravenous; conditions: in vivo; outline: as §2
[9] = Cmax in rat at 10 mg/kg, po in 5% N-Methyl-2-pyrrolidone, 80% Poly(ethylene glycol400 diluted to volume with 20% vitamin E TPGS in water; assay type: ADME, organism-based; parameters: dose 10 mg/kg, route oral; conditions: in vivo
Outline: (§3)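 Rats given 10 mg/kg orally, formulated at 2 mg/mL in 5% NMP, 80% PEG400 made up to volume with 20% Vitamin E TPGS in water. Blood concentration-time profile followed over about 5 h per rat, giving Cmax, Tmax and dose-normalised AUC.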

[10] = Tmax in rat at 10 mg/kg, po in 5% N-Methyl-2-pyrrolidone, 80% Poly(ethylene glycol400 diluted to volume with 20% vitamin E TPGS in water; assay type: ADME, organism-based; parameters: dose 10 mg/kg, route oral; conditions: in vivo; outline: as §3
Rattus norvegicus [11] = assay: Dose normalized AUC in rat at 10 mg/kg, po in 5% N-Methyl-2-pyrrolidone, 80% Poly(ethylene glycol400 diluted to volume with 20% vitamin E TPGS in water; assay type: ADME, organism-based; parameters: dose 10 mg/kg, route oral; conditions: in vivo; outline: as §3
[12] = Bioavailability in rat at 10 mg/kg, po in 5% N-Methyl-2-pyrrolidone, 80% Poly(ethylene glycol400 diluted to volume with 20% vitamin E TPGS in water; assay type: ADME, organism-based; conditions: in vivo
[13] = Cmax in rat at 10 mg/kg, po in 1% methylcellulose; assay type: ADME, organism-based; parameters: dose 10 mg/kg, route oral; conditions: in vivo
Outline: (§4)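 Oral dosing to rats at 10 mg/kg as a 2 mg/mL suspension in 1% (w/v) aqueous methylcellulose. Blood concentrations followed over about 6 h, giving Cmax, Tmax and dose-normalised AUC.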

[14] = Tmax in rat at 10 mg/kg, po in 1% methylcellulose; assay type: ADME, organism-based; parameters: dose 10 mg/kg, route oral; conditions: in vivo; outline: as §4
Rattus norvegicus [15] = assay: Dose normalized in rat at 10 mg/kg, po in 1% methylcellulose; assay type: ADME, organism-based; parameters: dose 10 mg/kg, route oral; conditions: in vivo; outline: as §4
[16] = Bioavailability in rat at 10 mg/kg, po in 1% methylcellulose; assay type: ADME, organism-based; conditions: in vivo

T1 sequence (Q16602 whole entry, one chain of several): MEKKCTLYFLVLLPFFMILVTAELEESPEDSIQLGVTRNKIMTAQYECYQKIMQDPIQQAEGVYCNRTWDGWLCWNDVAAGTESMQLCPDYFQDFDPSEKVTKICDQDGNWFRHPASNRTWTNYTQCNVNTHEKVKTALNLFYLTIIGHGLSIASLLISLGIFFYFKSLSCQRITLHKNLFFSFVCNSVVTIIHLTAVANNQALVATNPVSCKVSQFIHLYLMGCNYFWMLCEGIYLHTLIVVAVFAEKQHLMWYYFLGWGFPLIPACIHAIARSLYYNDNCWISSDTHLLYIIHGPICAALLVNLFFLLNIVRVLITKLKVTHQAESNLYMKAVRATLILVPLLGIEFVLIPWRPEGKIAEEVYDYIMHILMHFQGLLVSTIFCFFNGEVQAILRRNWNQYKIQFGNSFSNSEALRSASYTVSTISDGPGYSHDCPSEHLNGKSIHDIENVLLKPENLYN

| Compound | Ki [1] | Ki [2] | solubility at 1 h [3] | Papp [4] | other results |
| --- | --- | --- | --- | --- | --- |
| O=C(Cc1nnc(-c2ccc(Cl)cc2)o1)N1CCC(n2c(=O)[nH]c3ncccc32)CC1 | 1000 nM |  |  |  |  |
| O=C(Cc1nnc(-c2cc(F)cc(Cl)c2)o1)N1CCC(n2c(=O)[nH]c3ncccc32)CC1 | 25.1 nM |  |  |  |  |
| O=C(Cc1nnc(-c2cc(-c3ccccc3)cc(N3CCOCC3)c2)o1)N1CCC(n2c(=O)[nH]c3ncccc32)CC1 | 200 nM |  |  |  |  |
| Cc1cc(C)cc(-c2nnc(CC(=O)N3CCC(n4c(=O)[nH]c5ncccc54)CC3)o2)c1 | 25.1 nM |  |  |  |  |
| O=C(Cc1nnc(-c2cc(F)cc(F)c2)o1)N1CCC(n2c(=O)[nH]c3ncccc32)CC1 | 126 nM |  |  |  |  |
| COc1cc(Cl)cc(-c2nnc(CC(=O)N3CCC(n4c(=O)[nH]c5ncccc54)CC3)o2)c1 | 7.94 nM |  |  |  |  |
| O=C(Cc1nnc(-c2c(Cl)cccc2Cl)o1)N1CCC(n2c(=O)[nH]c3ncccc32)CC1 | 794 nM |  |  |  |  |
| CCN1CCC(c2cc(Cl)cc(-c3nnc(CC(=O)N4CCC(n5c(=O)[nH]c6ncccc65)CC4)o3)c2)CC1 | 3.16 nM | 15.8 nM | 565 µg/mL (≈ 1030 µM) | 0.5 ×10⁻⁶ cm/s |  |
| O=C(Cc1nnc(-c2cc(C(F)(F)F)cc(C(F)(F)F)c2)o1)N1CCC(n2c(=O)[nH]c3ncccc32)CC1 | 25.1 nM |  |  |  |  |
| COc1cc(OC)cc(-c2nnc(CC(=O)N3CCC(n4c(=O)[nH]c5ncccc54)CC3)o2)c1 | 50.1 nM |  |  |  |  |
| O=C(Cc1nnc(-c2cc(Cl)ccc2Cl)o1)N1CCC(n2c(=O)[nH]c3ncccc32)CC1 | 126 nM |  |  |  |  |
| CN1CCC(c2cc(Cl)cc(-c3nnc(CC(=O)N4CCC(n5c(=O)[nH]c6ncccc65)CC4)o3)c2)CC1 | 3.98 nM | 20 nM | 531 µg/mL (≈ 991 µM) | 2.2 ×10⁻⁶ cm/s |  |
| O=C(Cc1nnc(-c2cc(Cl)cc(N3CCOCC3)c2)o1)N1CCC(n2c(=O)[nH]c3ncccc32)CC1 | 6.31 nM | 126 nM | 40 µg/mL (≈ 76.3 µM) | 12 ×10⁻⁶ cm/s | clearance [5]: 70 mL/min/kg |
| O=C(Cc1nnc(-c2cccc(Cl)c2)o1)N1CCC(n2c(=O)[nH]c3ncccc32)CC1 | 316 nM |  |  |  |  |
| O=C(Cc1nnc(-c2cc(Cl)cc(-c3ccccc3)c2)o1)N1CCC(n2c(=O)[nH]c3ncccc32)CC1 | 2.51 nM |  |  |  |  |
| O=C(Cc1nnc(-c2ccccc2Cl)o1)N1CCC(n2c(=O)[nH]c3ncccc32)CC1 | 501 nM |  |  |  |  |
| O=C(Cc1nnc(-c2cc(Cl)cc(C(F)(F)F)c2)o1)N1CCC(n2c(=O)[nH]c3ncccc32)CC1 | 3.98 nM |  |  |  | LBF (Rattus norvegicus [6]): 40%; clearance [7]: 33 mL/min/kg; half-life [8]: 0.5 h; Cmax [9]: 700 nM; Tmax [10]: 1.5 h; AUC (Rattus norvegicus [11]): 6.3 kg·min/L; bioavailability [12]: 20% |
| Cc1ccc(-c2cc(Cl)cc(-c3nnc(CC(=O)N4CCC(n5c(=O)[nH]c6ncccc65)CC4)o3)c2)cn1 | 2.51 nM | 126 nM | < 1 µg/mL | 22 ×10⁻⁶ cm/s |  |
| Cc1cc(-c2nnc(CC(=O)N3CCC(n4c(=O)[nH]c5ncccc54)CC3)o2)cc(N2CCOCC2)c1 | 6.31 nM |  |  |  |  |
| O=C(Cc1nnc(-c2cc(Cl)cc(C3CCN(CC(F)F)CC3)c2)o1)N1CCC(n2c(=O)[nH]c3ncccc32)CC1 | 3.98 nM | 79.4 nM | 10 µg/mL (≈ 17.1 µM) | 20 ×10⁻⁶ cm/s | clearance [5]: 67 mL/min/kg |
| CN(C)CCOc1cc(Cl)cc(-c2nnc(CC(=O)N3CCC(N4CCc5ccccc5NC4=O)CC3)o2)c1 | 12.6 nM | 15.8 nM | 120 µg/mL (≈ 217 µM) | 18.5 ×10⁻⁶ cm/s | clearance [7]: 50 mL/min/kg; half-life [8]: 1.9 h; Cmax [13]: 250 nM; Tmax [14]: 3 h; AUC (Rattus norvegicus [15]): 2.5 kg·min/L; bioavailability [16]: 14%; clearance [5]: 50 mL/min/kg |
| COc1ccc(-c2ccccc2)cc1CC(=O)N1CCC(n2c(=O)[nH]c3ncccc32)CC1 | 2510 nM |  |  |  |  |
| O=C(Cc1nnc(-c2cc(Cl)cc(Br)c2)o1)N1CCC(n2c(=O)[nH]c3ncccc32)CC1 | 12.6 nM |  |  |  |  |
| CN(C)CCOc1cc(Cl)cc(-c2nnc(CC(=O)N3CCC(n4c(=O)[nH]c5ncccc54)CC3)o2)c1 | 5.01 nM | 50.1 nM | 330 µg/mL (≈ 627 µM) | 1.2 ×10⁻⁶ cm/s |  |
| O=C(Cc1nnc(-c2ccc(Cl)c(Cl)c2)o1)N1CCC(n2c(=O)[nH]c3ncccc32)CC1 | 251 nM |  |  |  |  |
| CN1CCN(c2cc(Cl)cc(-c3nnc(CC(=O)N4CCC(n5c(=O)[nH]c6ncccc65)CC4)o3)c2)CC1 | 5.01 nM | 25.1 nM | 210 µg/mL (≈ 391 µM) | < 0.3 ×10⁻⁶ cm/s | clearance [5]: 72 mL/min/kg |
| O=C(Cc1nnc(-c2cccc(Cl)c2Cl)o1)N1CCC(n2c(=O)[nH]c3ncccc32)CC1 | 158 nM |  |  |  |  |
| O=C(Cc1nnc(-c2cc(Cl)cc(Cl)c2)o1)N1CCC(n2c(=O)[nH]c3ncccc32)CC1 | 15.8 nM |  |  |  |  |
| O=C(Cc1nnc(-c2ccccc2)o1)N1CCC(n2c(=O)[nH]c3ncccc32)CC1 | 200 nM |  |  |  |  |
| Cc1ncc(-c2cc(Cl)cc(-c3nnc(CC(=O)N4CCC(n5c(=O)[nH]c6ncccc65)CC4)o3)c2)n1C | 1.58 nM | 100 nM | 390 µg/mL (≈ 732 µM) | < 0.3 ×10⁻⁶ cm/s | clearance [5]: 52 mL/min/kg |

From ChEMBL document CHEMBL1156894, “Potent oxadiazole CGRP receptor antagonists for the potential treatment of migraine” (Bioorg Med Chem Lett, 2010)
